This note sets out measurements from ChEMBL document CHEMBL3244197, “Mercaptoimidazolylpropionic acid hydrobromide. Inhibition of tadpole collagenase and related properties” (J Med Chem, 1978).

Active and inactive are the calls of the source. No cut-off for these calls is given here.

A short description of data set [1]: Half life of the compound in phosphate buffer with 214 ml/min oxygen flow assessed as oxidation at 0.25 mM by Ellman's method. Format: physicochemical. The method in brief: (§1)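 35 mL sample, 0.1 M phosphate buffer pH 7.4, oxygen-saturated; water-vapour-saturated O2 bubbled through via gas dispersion tube at 20 °C. 200 µL aliquots withdrawn over time; remaining SH titre measured by quantitative Ellman determination; half-time in hours.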
(In general: DTNB colorimetry detects thiols as they appear.)

Data set [2] in a line: Half life of the compound in phosphate buffer with 400 ml/min oxygen flow assessed as oxidation at 0.14 mM by Ellman's method. Format: physicochemical. An outline of the steps: as §1
The nature of data set [3]: (§2) Inhibition of Rana catesbeiana tadpole collagenase using lathyritic rat skin collagen as substrate after 41 hrs by radial diffusion assay. The following applies: read-out: I50. The method in brief: (§3)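 Enzyme cultured from tadpole tail fin and back skin, purified by ammonium sulfate precipitation and Sephadex G-200, concentrated 20-fold by ultrafiltration at 4 °C. Gel: Tris-buffered pH 7.6, 1% agarose with 0.1% collagen, set 2 h at 20 °C, held ≥40 h at 4 °C. Wells (3.0 mm) received 15 µL enzyme ± inhibitor. Incubation 41 h at 28 °C, then 2 h at 37 °C. Lysis-zone diameter read as radial diffusion units; concentration for 50% inhibition taken.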

Data set [4] deals with Bacillus subtilis. Kind of data set: Mutagenicity in repair-deficient Bacillus subtilis assessed as growth inhibition at 0.1 M. Format: toxicity, organism-based. The settings on record: in vivo. An outline of the steps:
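Repair-deficient tester strains exposed to test compound at 0.10 M, with chloroacetaldehyde (0.10 M) as mutagen reference; growth inhibition scored.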

For data set [5], the system named is Mus musculus. Kind of data set: Toxicity in Swiss-Wistar mouse assessed as body weight gain at 189 mg/kg, ip after 3 days (reference value: 20%). The format is organism-based. Also on record: dose 189 mg/kg, route intraperitoneal. The following applies: in vivo, 72 h.
Data set [6] concerns Mus musculus. Nature of the data set: Toxicity in Swiss-Wistar mouse assessed as body weight gain at 418 mg/kg, ip after 3 days (reference value: 20%). Format: organism-based. Also on record: dose 418 mg/kg, route intraperitoneal. The settings on record: in vivo, 72 h.
Data set [7] relates to Mus musculus. Kind of data set: Toxicity in Swiss-Wistar mouse assessed as body weight gain at 885 mg/kg, ip after 3 days (reference value: 20%). Format: organism-based. The arrangement: dose 885 mg/kg, route intraperitoneal. The following applies: in vivo, 72 h.
Data set [8] concerns Mus musculus. Kind of data set: Toxicity in Swiss-Wistar mouse assessed as body weight gain at 1980 mg/kg, ip after 3 days (reference value: 20%). Also on record: dose 1980 mg/kg, route intraperitoneal. The following applies: in vivo, 72 h. The format is organism-based.
For data set [9], the system named is Mus musculus. Nature of the data set: Toxicity in Swiss-Wistar mouse assessed as change in health condition at 189 to 1980 mg/kg, ip after 7 days. Format: organism-based. The following applies: in vivo, 168 h. The arrangement: dose 189-1980 mg/kg, route intraperitoneal.
The species entered for data set [10] is Rana catesbeiana. The description is as §2. The method in brief: as §3
Data set [11] can be described thus: Half life of the compound in phosphate buffer with 200 ml/min oxygen flow assessed as oxidation at 0.28 mM by Ellman's method. Format: physicochemical. An outline of the steps:
as §1

Data set [12] is described as follows: Half life of the compound in phosphate buffer with 350 ml/min oxygen flow assessed as oxidation at 0.27 mM by Ellman's method. Format: physicochemical. An outline of the steps:
as §1

Data set [13] in a line: Half life of the compound in phosphate buffer with 214 ml/min oxygen flow assessed as oxidation at 0.24 mM by Ellman's method. The format is physicochemical. An outline of the steps:
as §1

A short description of data set [14]: Half life of the compound in phosphate buffer with 360 ml/min oxygen flow assessed as oxidation at 0.16 mM by Ellman's method. The format is physicochemical. The method in brief: as §1

What is called half-life is how long it takes for the measured level to halve. Regarding `Br.O=C(O)C(S)Cc1cnc[nH]1` (racemic), the half-life at 250 µM in [1] is 762 min. Also, the half-life at 140 µM in data set [2] is 522 min. Also, the IC50 in [3] is 3.8 mM. Moreover, the Activity result is on record as “Non-toxic” in data set [4]; 22% in data set [5]; 18% in [6]; 23% in [7]; 18% in data set [8]; “Non-toxic” in data set [9].
Take `O=C(O)C(Br)Cc1cnc[nH]1` (racemic): the I50 entry in data set [10] was “inactive”.
`CC(=O)N[C@@H](CS)C(=O)O` [ACETYLCYSTEINE]: the half-life at 280 µM in data set [11] is 768 min. Further, the half-life at 270 µM in [12] is 654 min. Further, the IC50 in data set [3] is at least 100 mM.
Regarding `N[C@@H](CS)C(=O)O` [CYSTEINE], the half-life at 240 µM in [13] was 384 min. In addition, the half-life at 160 µM in data set [14] was 318 min. Besides, the IC50 in data set [3] was 8.7 mM.
As to `N[C@@H](Cc1c[nH]cn1)C(=O)O` [HISTIDINE], in [3], the IC50 is at least 100 mM.
